The subject of data set [1] is C=C(F)c1sc(CNCCCNc2cc(=O)c3ccccc3[nH]2)c(C)c1Br. The data set can be described thus: Activity of Bacillus stearothermophilus MetRS by ATP:PPi exchange assay in presence of methionine. To be noted: Geobacillus stearothermophilus.
Data set [2] has the same test system. The data set can be described thus: Activity of Bacillus stearothermophilus MetRS by ATP:PPi exchange assay in presence of ATP. To be noted: Geobacillus stearothermophilus.
The test system of data set [3] is Staphylococcus aureus. The data set is described as follows: Ratio of Kcat to Km for Staphylococcus aureus MetRS in presence of ATP. The essentials: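 Purified recombinant S. aureus MetRS (30 nM) was assayed by ATP:PPi exchange at 30°C in Tris pH 8.0 with Mg acetate, KCl and DTT. [32P]PPi was matched to ATP, and ATP or methionine was varied. Time points from 1 to 10 min were quenched with EDTA, separated by PEI-cellulose TLC and read by phosphorimager. Initial rates were fitted to Michaelis-Menten.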

The test system of data set [4] is Staphylococcus aureus. The data set can be described thus: Ratio of Kcat to Km for Staphylococcus aureus MetRS in presence of methionine.
Data set [5] relates to Staphylococcus aureus. The data set is described as follows: Activity of […] by scintillation proximity assay in presence of tRNA. In general terms: SPA uses beads or plates that emit light when radiolabelled molecules are held near them.
The subject of data set [6] is Staphylococcus aureus. The data set can be described thus: Ratio of Kcat to Km for Staphylococcus aureus MetRS in presence of tRNA.
The subject of data set [7] is Staphylococcus aureus. The data set is described as follows: Activity of Staphylococcus aureus MetRS by ATP:PPi exchange assay in presence of methionine. Summed up: (§1)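 Purified S. aureus MetRS (wild type or mutant; E. coli-expressed, ammonium sulfate cut, anion exchange) at 30 nM. ATP:PPi exchange at 30°C in 100 mM Tris-HCl pH 8.0, 5–10 mM Mg acetate, 80 mM KCl, 2.5 mM DTT, [32P]PPi plus cold PPi equal to ATP. Quenched with EDTA over 1–10 min, PEI-cellulose TLC, phosphorimager. Initial velocities versus varied ATP or methionine fit to Michaelis-Menten.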

For data set [8], the system named is Streptococcus pneumoniae. The data set can be described thus: Activity of Streptococcus pneumoniae MetRS1 by ATP:PPi exchange assay in presence of methionine.
The species entered for data set [9] is Homo sapiens. The data set can be described thus: Activity of human mitochondrial MetRS by ATP:PPi exchange assay in presence of methionine.
For data set [10], the system named is Escherichia coli. The data set is described as follows: Activity of Escherichia coli MetRS by ATP:PPi exchange assay in presence of methionine.
Data set [11] relates to Staphylococcus aureus. The data set can be described thus: Activity of Staphylococcus aureus MetRS by ATP:PPi exchange assay in presence of ATP. Summed up:
as §1

Data set [12] has as its system Streptococcus pneumoniae. The data set can be described thus: Activity of Streptococcus pneumoniae MetRS1 by ATP:PPi exchange assay in presence of ATP.
For data set [13], the species on record is Homo sapiens. The data set is described as follows: Activity of human mitochondrial MetRS by ATP:PPi exchange assay in presence of ATP.
Data set [14] concerns Escherichia coli. The data set is described as follows: Activity of Escherichia coli MetRS by ATP:PPi exchange assay in presence of ATP.

By Km is commonly meant the concentration of substrate that gives half-maximal velocity. For orientation: kcat/Km means the turnover number divided by the Michaelis constant. In general, kcat refers to the maximal rate divided by the concentration of active sites.

Sequence of Methionine--tRNA ligase (Geobacillus stearothermophilus), P23920 (P23920 whole entry): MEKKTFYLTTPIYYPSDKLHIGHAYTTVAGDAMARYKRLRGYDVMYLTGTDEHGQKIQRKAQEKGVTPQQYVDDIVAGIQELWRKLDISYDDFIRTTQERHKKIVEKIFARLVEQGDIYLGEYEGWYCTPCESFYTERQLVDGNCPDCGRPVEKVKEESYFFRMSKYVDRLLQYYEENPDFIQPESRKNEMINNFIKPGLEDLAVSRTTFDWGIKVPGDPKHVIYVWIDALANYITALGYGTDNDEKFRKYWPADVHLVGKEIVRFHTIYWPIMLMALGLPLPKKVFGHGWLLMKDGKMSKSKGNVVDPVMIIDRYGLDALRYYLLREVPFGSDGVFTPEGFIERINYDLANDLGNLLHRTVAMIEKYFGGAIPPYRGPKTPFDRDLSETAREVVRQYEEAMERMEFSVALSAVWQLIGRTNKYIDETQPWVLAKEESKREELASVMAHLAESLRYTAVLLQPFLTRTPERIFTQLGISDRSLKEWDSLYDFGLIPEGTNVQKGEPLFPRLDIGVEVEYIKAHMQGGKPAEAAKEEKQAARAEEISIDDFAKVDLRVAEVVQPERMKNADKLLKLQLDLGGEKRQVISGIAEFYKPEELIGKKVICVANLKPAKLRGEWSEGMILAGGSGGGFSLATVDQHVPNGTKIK

For “Methionine--tRNA ligase (Geobacillus stearothermophilus), P23920”, the results for the Km in data set [1] and in data set [2] were 6 µM and 1 µM, respectively.
Consider `C=C(F)c1sc(CNCCCNc2cc(=O)c3ccccc3[nH]2)c(C)c1Br`, for which the kcat/Km in the data set on Staphylococcus aureus [3] was 50000 M⁻¹ s⁻¹; in the data set on Staphylococcus aureus [4], 250000 M⁻¹ s⁻¹; in the data set on Staphylococcus aureus [6], 490000 M⁻¹ s⁻¹. Also, the Km was 1 µM in the data set on Staphylococcus aureus [5]; 100 µM with Staphylococcus aureus [7]; 53 µM in the data set with Streptococcus pneumoniae [8]; 20 µM in the data set listed under Homo sapiens [9]; 20 µM in the data set on Escherichia coli [10]; 500 µM in the data set on Staphylococcus aureus [11]. Besides, the Km in the data set with Streptococcus pneumoniae [12] came to 514 µM; in the data set listed under Homo sapiens [13] it was 85 µM; in the data set with Escherichia coli [14], 20 µM. Also, the kcat in the data set on Staphylococcus aureus [5] worked out at 0.49 s⁻¹.

Source of the values: ChEMBL document CHEMBL1629614, “Inhibition of methionyl-tRNA synthetase by REP8839 and effects of resistance mutations on enzyme activity” (Antimicrob Agents Chemother, 2009).
